Test results from ChEMBL document CHEMBL3804761, “Synthesis of a stable and orally bioavailable englerin analogue” (Bioorg Med Chem Lett, 2016).

Assays:
Assay type in all cases: functional
[1] = Growth inhibition of human RXF393 cells assessed as cell growth at 10 uM incubated for 48 hrs by sulforhodamine B assay relative to control; details: RXF 393, 48 h, read-out: Activity
How it was run: (§1)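 Run in the standard NCI 60-cell-line screen. Cells were exposed to drug for two days, and the read-out was sulforhodamine B staining. Compound was tested at a single final concentration of 10 µM in every line, and results are reported as growth percent.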

SN12C = test: Growth inhibition of human SN12C cells assessed as cell growth at 10 uM incubated for 48 hrs by sulforhodamine B assay relative to control; details: read-out: Activity; how it was run: as §1
MDA-MB-435 [2] = test: Growth inhibition of human MDA-MB-435 cells incubated for 48 hrs by sulforhodamine B assay; details: MDA-MB-435, 48 h; for TGI: read-out: pTGI (converted)
How it was run: (§2)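 NCI 60-cell-line panel, standard protocol. Cells exposed to compound for two days, growth read by sulforhodamine B staining. Tested at five 10-fold dilutions, top concentration 100 µM, to give dose-response curves.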

[3] = Growth inhibition of human HCT116 cells assessed as cell growth at 10 uM incubated for 48 hrs by sulforhodamine B assay relative to control; details: HCT-116, 48 h, read-out: Activity; how it was run: as §1
[4] = Growth inhibition of human IGROV1 cells assessed as cell growth at 10 uM incubated for 48 hrs by sulforhodamine B assay relative to control; details: IGROV-1, 48 h, read-out: Activity; how it was run: as §1
[5] = Growth inhibition of human OVCAR3 cells assessed as cell growth at 10 uM incubated for 48 hrs by sulforhodamine B assay relative to control; details: OVCAR-3, 48 h, read-out: Activity; how it was run: as §1
CCRF-CEM [6] = test: Growth inhibition of human CCRF-CEM cells incubated for 48 hrs by sulforhodamine B assay; details: for CC50: read-out: pLC50 (the source's name) (converted); for TGI: read-out: pTGI (converted); how it was run: as §2
MCF7 [7] = test: Growth inhibition of human MCF7 cells assessed as cell growth at 10 uM incubated for 48 hrs by sulforhodamine B assay relative to control; details: MCF7, 48 h, read-out: Activity; how it was run: as §1
SK-MEL-5 = test: Growth inhibition of human SK-MEL-5 cells incubated for 48 hrs by sulforhodamine B assay; details: SK-MEL-5, 48 h; for TGI: read-out: pTGI (converted); how it was run: as §2
NCI-H322M = test: Growth inhibition of human NCI-H322M cells assessed as cell growth at 10 uM incubated for 48 hrs by sulforhodamine B assay relative to control; details: read-out: Activity; how it was run: as §1
MCF7 [8] = test: Growth inhibition of human MCF7 cells incubated for 48 hrs by sulforhodamine B assay; details: MCF7, 48 h; for CC50: read-out: pLC50 (the source's name) (converted); for TGI: read-out: pTGI (converted); how it was run: as §2
[9] = Growth inhibition of human TK10 cells assessed as cell growth at 10 uM incubated for 48 hrs by sulforhodamine B assay relative to control; details: TK-10, 48 h, read-out: Activity
How it was run: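 NCI 60-cell line standard protocol, one-dose screen: single final concentration 10 µM, 2-day drug exposure, sulforhodamine B (SRB) endpoint; read-out is growth percent relative to untreated control.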

SK-MEL-28 = test: Growth inhibition of human SK-MEL-28 cells assessed as cell growth at 10 uM incubated for 48 hrs by sulforhodamine B assay relative to control; details: SK-MEL-28, 48 h, read-out: Activity; how it was run: as §1
[10] = Growth inhibition of human SNB75 cells incubated for 48 hrs by sulforhodamine B assay; details: SNB-75, 48 h; for TGI: read-out: pTGI (converted)
How it was run: (§3)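 Tested in the standard NCI 60-cell-line protocol with two-day drug exposure and a sulforhodamine B endpoint. Compounds were first screened at a single final concentration of 10 µM, reported as growth percent. They were then run as five 10-fold dilutions starting from a high concentration of 100 µM to give dose-response curves.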

HT-29 = test: Growth inhibition of human HT-29 cells assessed as cell growth at 10 uM incubated for 48 hrs by sulforhodamine B assay relative to control; details: HT-29, 48 h, read-out: Activity; how it was run: as §1
A549 = test: Growth inhibition of human A549/ATCC cells assessed as cell growth at 10 uM incubated for 48 hrs by sulforhodamine B assay relative to control; details: A549, 48 h, read-out: Activity; how it was run: as §1
[11] = Growth inhibition of human BT549 cells incubated for 48 hrs by sulforhodamine B assay; details: BT-549, 48 h; for CC50: read-out: pLC50 (the source's name) (converted); for TGI: read-out: pTGI (converted); how it was run: as §2
[12] = Growth inhibition of human SKOV3 cells incubated for 48 hrs by sulforhodamine B assay; details: SK-OV-3, 48 h; for TGI: read-out: pTGI (converted); how it was run: as §3
U-251 = test: Growth inhibition of human U251 cells incubated for 48 hrs by sulforhodamine B assay; details: U-251, 48 h; for TGI: read-out: pTGI (converted); how it was run: as §3
[13] = Growth inhibition of human LOXIMVI cells incubated for 48 hrs by sulforhodamine B assay; details: LOX IMVI; for TGI: read-out: pTGI (converted); how it was run: as §2
[14] = Growth inhibition of human UO31 cells incubated for 48 hrs by sulforhodamine B assay; details: UO-31, 48 h; for CC50: read-out: pLC50 (the source's name) (converted); for TGI: read-out: pTGI (converted); how it was run: as §3
[15] = Growth inhibition of human SW620 cells assessed as cell growth at 10 uM incubated for 48 hrs by sulforhodamine B assay relative to control; details: SW-620, 48 h, read-out: Activity; how it was run: as §1
K562 = test: Growth inhibition of human K562 cells assessed as cell growth at 10 uM incubated for 48 hrs by sulforhodamine B assay relative to control; details: K562, 48 h, read-out: Activity; how it was run: as §1
[16] = Growth inhibition of human IGROV1 cells incubated for 48 hrs by sulforhodamine B assay; details: IGROV-1, 48 h; for CC50: read-out: pLC50 (the source's name) (converted); for TGI: read-out: pTGI (converted); how it was run: as §2
NCI-H23 = test: Growth inhibition of human NCI-H23 cells assessed as cell growth at 10 uM incubated for 48 hrs by sulforhodamine B assay relative to control; details: NCI-H23, 48 h, read-out: Activity; how it was run: as §1
M14 = test: Growth inhibition of human M14 cells incubated for 48 hrs by sulforhodamine B assay; details: M14, 48 h; for TGI: read-out: pTGI (converted); how it was run: as §2
MDA-MB-435 [17] = test: Growth inhibition of human MDA-MB-435 cells assessed as cell growth at 10 uM incubated for 48 hrs by sulforhodamine B assay relative to control; details: MDA-MB-435, 48 h, read-out: Activity; how it was run: as §1
Malme-3M = test: Growth inhibition of human MALME-3M cells incubated for 48 hrs by sulforhodamine B assay; details: for TGI: read-out: pTGI (converted); how it was run: as §2
CCRF-CEM [18] = test: Growth inhibition of human CCRF-CEM cells assessed as cell growth at 10 uM incubated for 48 hrs by sulforhodamine B assay relative to control; details: read-out: Activity
How it was run: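 Single-dose screen in the NCI 60-cell-line panel at one final concentration of 10 µM. Two-day drug exposure with a sulforhodamine B endpoint. Values are growth percent for each cell line.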

In the case of `CC(C)[C@@]12C[C@@H](NC(=O)CO)[C@@](C)(O1)[C@@H]1CC[C@@H](C)[C@H]1[C@@H]2OC(=O)c1ccc2ccccc2c1`, the growth at 10 µM [1] was 61.6%, the growth at 10 µM (SN12C) was 66.7% and the GI50 (MDA-MB-435 [2]) was 17 µM. The LC50 (MDA-MB-435 [2]) was 63.1 µM, the TGI (MDA-MB-435 [2]) was 32.4 µM and the growth at 10 µM [3] was 75.7%. For the same molecule, the growth at 10 µM [4] was 94.3%, the growth at 10 µM [5] was 98.8% and the GI50 (CCRF-CEM [6]) was 15.8 µM. It also gave a CC50 (CCRF-CEM [6]) of 75.9 µM, a TGI (CCRF-CEM [6]) of 34.7 µM and a growth at 10 µM (MCF7 [7]) of 75.4%. It also gave a GI50 (SK-MEL-5) of 16.6 µM, an LC50 (SK-MEL-5) of 56.2 µM and a TGI (SK-MEL-5) of 30.9 µM. It also gave a growth at 10 µM (NCI-H322M) of 89.5%, a GI50 (MCF7 [8]) of 15.8 µM and a CC50 (MCF7 [8]) of 72.4 µM. For the same molecule, the TGI (MCF7 [8]) was 33.9 µM, the growth at 10 µM [9] was 102% and the growth at 10 µM (SK-MEL-28) was 93.2%. For the same molecule, the GI50 [10] was 13.2 µM, the LC50 [10] was 56.2 µM and the TGI [10] was 27.5 µM. The growth at 10 µM (HT-29) was 93.7%, the growth at 10 µM (A549) was 81% and the GI50 [11] was 14.8 µM. It also gave a CC50 [11] of 57.5 µM, a TGI [11] of 28.8 µM and a GI50 [12] of 15.8 µM. It also gave an LC50 [12] of 56.2 µM, a TGI [12] of 30.2 µM and a GI50 (U-251) of 16.2 µM. It also gave an LC50 (concentration giving 50% net cell kill) (U-251) of 56.2 µM, a TGI (U-251) of 30.2 µM and a GI50 [13] of 16.2 µM. It also gave an LC50 [13] of 57.5 µM, a TGI [13] of 30.2 µM and a GI50 [14] of 11.5 µM. The CC50 [14] was 50.1 µM, the TGI [14] was 24 µM and the growth at 10 µM [15] was 96.2%. It also gave a growth at 10 µM (K562) of 91.2%, a GI50 [16] of 17.8 µM and a CC50 [16] of 61.7 µM. It also gave a TGI [16] of 33.1 µM, a growth at 10 µM (NCI-H23) of 80.2% and a GI50 (M14) of 16.6 µM. It also gave an LC50 (M14) of 58.9 µM, a TGI (M14) of 31.6 µM and a growth at 10 µM (MDA-MB-435 [17]) of 94%. It also gave a GI50 (Malme-3M) of 16.2 µM, an LC50 (Malme-3M) of 69.2 µM and a TGI (Malme-3M) of 33.1 µM.

In the case of `C/C(=C\C(=O)O[C@H]1[C@@H]2[C@H](C)CC[C@H]2[C@]2(C)O[C@@]1(C(C)C)C[C@H]2NC(=O)CO)c1ccccc1`, the growth at 10 µM [1] was 73.5%, the growth at 10 µM (SN12C) was 84.6% and the GI50 (MDA-MB-435 [2]) was 33.9 µM. For the same molecule, the LC50 (MDA-MB-435 [2]) was greater than 100 µM, the TGI (MDA-MB-435 [2]) was greater than 100 µM and the growth at 10 µM [3] was 101%. For the same molecule, the growth at 10 µM [4] was 104%, the growth at 10 µM [5] was 121% and the GI50 (CCRF-CEM [6]) was 25.1 µM. For the same molecule, the CC50 (CCRF-CEM [6]) was greater than 100 µM, the TGI (CCRF-CEM [6]) was 77.6 µM and the growth at 10 µM (MCF7 [7]) was 89.7%. The GI50 (SK-MEL-5) was 19.5 µM, the LC50 (SK-MEL-5) was 95.5 µM and the TGI (SK-MEL-5) was 43.7 µM. The growth at 10 µM (NCI-H322M) was 105%, the GI50 (MCF7 [8]) was 27.5 µM and the CC50 (MCF7 [8]) was greater than 100 µM. It also gave a TGI (MCF7 [8]) greater than 100 µM, a growth at 10 µM [9] of 109% and a growth at 10 µM (SK-MEL-28) of 118%. For the same molecule, the growth at 10 µM (CCRF-CEM [18]) was 94.1%, the GI50 [10] was 12.3 µM and the LC50 [10] was greater than 100 µM. For the same molecule, the TGI [10] was greater than 100 µM, the growth at 10 µM (HT-29) was 98.7% and the growth at 10 µM (A549) was 84.1%. It also gave a GI50 [11] of 22.4 µM, a CC50 [11] greater than 100 µM and a TGI [11] of 69.2 µM. For the same molecule, the GI50 [12] was 30.2 µM, the LC50 [12] was greater than 100 µM and the TGI [12] was greater than 100 µM. It also gave a GI50 (U-251) of 43.7 µM, an LC50 (concentration giving 50% net cell kill) (U-251) greater than 100 µM and a TGI (U-251) greater than 100 µM. For the same molecule, the GI50 [13] was 27.5 µM, the LC50 [13] was greater than 100 µM and the TGI [13] was greater than 100 µM. For the same molecule, the GI50 [14] was 3.02 µM, the CC50 [14] was greater than 100 µM and the TGI [14] was 12 µM. For the same molecule, the growth at 10 µM [15] was 103%, the growth at 10 µM (K562) was 92.3% and the GI50 [16] was greater than 100 µM. For the same molecule, the CC50 [16] was greater than 100 µM, the TGI [16] was greater than 100 µM and the growth at 10 µM (NCI-H23) was 97.7%. The GI50 (M14) was 44.7 µM, the LC50 (M14) was greater than 100 µM and the TGI (M14) was greater than 100 µM. For the same molecule, the growth at 10 µM (MDA-MB-435 [17]) was 106%, the GI50 (Malme-3M) was 26.3 µM and the LC50 (Malme-3M) was greater than 100 µM. The TGI (Malme-3M) was greater than 100 µM.
